Laboratory results reported in ChEMBL document CHEMBL5331120, “Stapled β-Hairpin Antimicrobial Peptides with Improved Stability and Activity against Drug-Resistant Gram-Negative Bacteria” (J Med Chem, 2023).
≈ marks a conversion by molar mass, not a printed value. Calls of active or inactive are those of the source. No cut-off for these calls is given here.

Experiments:
[1] = tested on: Staphylococcus aureus; test: Antimicrobial activity against Staphylococcus aureus ATCC 29737 assessed as inhibition of bacterial growth incubated for 18 hrs by broth microdilution method; assay type: functional, organism-based
Summary of the method: (§1)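 Standard broth microdilution in MHB. Overnight culture (37 °C, 120 rpm) adjusted to OD600 0.07 and diluted 1000× to 3 × 10^5 CFU/mL. Peptides serially diluted in triplicate, 18 h at 37 °C with 120 rpm shaking. Growth read as OD600; MIC is the lowest concentration with no visible growth. Colistin served as control for Gram-negatives, vancomycin for S. aureus.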

[2] = tested on: Escherichia coli; test: Antimicrobial activity against colistin resistant Escherichia coli clinical isolate R1 harboring mcr-1 gene assessed as fold increase in MIC incubated for 18 hrs by broth microdilution method relative to control; assay type: functional
[3] = tested on: Escherichia coli; test: Antimicrobial activity against colistin/carbapenem resistant Escherichia coli clinical isolate R2 harboring mcr-1 and NDM-1 gene assessed as fold increase in MIC incubated for 18 hrs by broth microdilution method relative to control; assay type: functional
[4] = tested on: Escherichia coli; test: Antimicrobial activity against colistin/carbapenem resistant Escherichia coli clinical isolate R3 harboring NDM-7 and OXA-181 gene assessed as fold increase in MIC incubated for 18 hrs by broth microdilution method relative to control; assay type: functional
[5] = tested on: Escherichia coli; test: Antimicrobial activity against Escherichia coli ATCC 25922 assessed as fold increase in MIC compound pretreated for 1 hr with trypsin and measured after 18 hrs by broth microdilution method relative to control; assay type: functional; details: trypsin pretreatment 1 hr; MIC measured after 18 hrs
Summary of the method: (§2)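 Peptide incubated with trypsin at a 1:2000 trypsin/peptide molar ratio (e.g., 1 mM peptide with 0.5 μM trypsin), 37 °C, 1 h. Reaction stopped at 80 °C for 10 min, then serially diluted against E. coli in MHB broth microdilution. Inoculum 3 × 10^5 CFU/mL, 37 °C, 120 rpm, 18 h, read by OD600, triplicates. Fold change in MIC taken versus untreated control.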

[6] = Stability of compound assessed as trypsin (unknown origin) mediated compound degradation by measuring parent compound remaining measured after 1 hr by RP-HPLC analysis; assay type: ADME, protein assay; details: human, read-out: Stability
Summary of the method: (§3)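 Peptide with trypsin at a 1:2000 trypsin/peptide molar ratio, 37 °C, sampled at 15, 30, 60 and 90 min. Reaction stopped with an equal volume of 50% acetonitrile/1% TFA. Analysed on C18 RP-HPLC with UV at 220 nm; intact peptide given as % of AUC.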

[7] = tested on: Escherichia coli; test: Antimicrobial activity against Escherichia coli ATCC 25922 assessed as fold increase in MIC incubated for 18 hrs in presence of 10% fetal bovine serum by broth microdilution method relative to control; assay type: functional
Summary of the method: (§4)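 E. coli broth microdilution in MHB containing 10% fetal bovine serum. Inoculum 3 × 10^5 CFU/mL, diluted from an OD600 0.07 suspension. Incubated 18 h at 37 °C with 120 rpm shaking, OD600 read, triplicates. Fold change in MIC calculated against control MIC.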

[8] = tested on: Escherichia coli; test: Antimicrobial activity against Escherichia coli ATCC 25922 assessed as fold increase in MIC incubated for 18 hrs in presence of NaCl by broth microdilution method relative to control; assay type: functional
Summary of the method: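 MHB broth microdilution against E. coli with 150 mM NaCl added to the medium. Inoculum 3 × 10^5 CFU/mL, 37 °C, 120 rpm, 18 h, OD600 read, triplicates. MIC fold change taken relative to control.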

[9] = tested on: Cell membrane; test: Induction of outer membrane permeabilization in Escherichia coli ATCC 25922 assessed as NPN uptake at 1 times MIC incubated for 1 hr by fluorescence based microplate reader analysis relative to control
Summary of the method: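 Exponential-phase cells washed twice in PBS pH 7, resuspended to OD600 0.4; equal volume 40 μM NPN added, then equal volume peptide (4, 8, 16 μM). Incubated 1 h at 37 °C with shaking. Fluorescence ex 355/em 405 nm; % uptake relative to no-compound (F0) and colistin 100 μM control (Fmax). Three repeats.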

[10] = tested on: Cell membrane; test: Induction of inner membrane permeabilization in Escherichia coli ATCC 25922 assessed as SYTOX green uptake at 1 times MIC incubated for 1 hr by fluorescence based microplate reader analysis relative to control
Summary of the method: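 Exponential-phase cells washed twice in PBS pH 7, resuspended to OD600 0.4; equal volume SYTOX green (4 μM) added, 5 min. Peptide added (4, 8, 16 μM), 1 h at 37 °C with shaking. Fluorescence ex 488/em 523 nm; % uptake computed from untreated (F0) and positive-control peptide BTT1 (Fmax) signals. Three repeats.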

[11] = tested on: Pseudomonas aeruginosa; test: Antimicrobial activity against Pseudomonas aeruginosa ATCC 9027 assessed as inhibition of bacterial growth incubated for 18 hrs by broth microdilution method; assay type: functional; summary of the method: as §1
[12] = tested on: Escherichia coli; test: Antimicrobial activity against Escherichia coli ATCC 25922 assessed as inhibition of bacterial growth incubated for 18 hrs by broth microdilution method; assay type: functional; summary of the method: as §1
[13] = tested on: Escherichia coli; test: Antimicrobial activity against colistin resistant Escherichia coli clinical isolate R1 harboring mcr-1 gene assessed as inhibition of bacterial growth incubated for 18 hrs by broth microdilution method; assay type: functional, organism-based
Summary of the method: (§5)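 Overnight MHB culture (37 °C, 120 rpm) adjusted to OD600 0.07 (~10^8 CFU/mL), then diluted 1000× to 3 × 10^5 CFU/mL. Peptides serially diluted with the bacterial suspension in triplicate, shaken at 37 °C, 120 rpm for 18 h, then OD600 read. MIC is the lowest concentration with no visible growth. Colistin as positive control.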

[14] = tested on: Escherichia coli; test: Antimicrobial activity against colistin/carbapenem resistant Escherichia coli clinical isolate R2 harboring mcr-1 and NDM-1 gene assessed as inhibition of bacterial growth incubated for 18 hrs by broth microdilution method; assay type: functional, organism-based; summary of the method: as §5
[15] = tested on: Erythrocyte; test: Hemolytic activity in human RBC upto 128 uM incubated for 1 hr by absorbance based analysis; assay type: toxicity, cell-based
Summary of the method: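 Washed human RBCs from healthy volunteers at 4% in PBS. Peptide at 4–128 μM, 37 °C for 1 h. Supernatant after 1000g, 10 min spin read at OD540. 1% Triton X-100 gave full lysis; % hemolysis derived and HC50 estimated.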

[16] = tested on: Escherichia coli; test: Antimicrobial activity against Escherichia coli ATCC 25922 assessed as inhibition of bacterial growth compound pretreated for 1 hr with trypsin and measured after 18 hrs by broth microdilution method; assay type: functional, organism-based; summary of the method: as §2
[17] = target: Trypsin (Homo sapiens, UniProt P07477+P07478+P35030); test: Stability of compound assessed as trypsin (unknown origin) mediated compound degradation by measuring parent compound remaining measured after 1.5 hrs by RP-HPLC analysis; assay type: ADME, protein assay; details: trypsin, read-out: Stability; summary of the method: as §3
[18] = tested on: Escherichia coli; test: Antimicrobial activity against Escherichia coli ATCC 25922 assessed as inhibition of bacterial growth incubated for 18 hrs in presence of 10% fetal bovine serum by broth microdilution method; assay type: functional, organism-based; summary of the method: as §4
[19] = tested on: Escherichia coli; test: Induction of membrane morphological changes in Escherichia coli ATCC 25922 at 16 uM measured after 1 hr by TEM analysis; assay type: functional, organism-based
[20] = tested on: Escherichia coli; test: Induction of membrane morphological changes in Escherichia coli ATCC 25922 at 16 uM measured after 3 to 6 hrs by TEM analysis; assay type: functional, organism-based; details: time 3-6 hrs
[21] = tested on: Escherichia coli; test: Bactericidal activity against Escherichia coli ATCC 25922 assessed as cell killing at 1 times MIC measured after 6 hrs relative to control; assay type: functional
Summary of the method: (§6)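 Time-kill against E. coli ATCC 25922 at 1× and 2× MIC, counted as CFU/mL over time. Limit of detection 50 CFU/mL; experiments repeated two times.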

[22] = tested on: Escherichia coli; test: Bactericidal activity against Escherichia coli ATCC 25922 assessed as cell killing at 2 times MIC measured after 3 hrs relative to control; assay type: functional; summary of the method: as §6

With H-LKLKLKPGKLKLKL-OH the Activity [1] was “inactive”, the “fold change (FC)” value [2] was “>=8” and the “fold change (FC)” value [3] was “>=8”. The “fold change (FC)” value [4] was “>=8”, the “fold change (FC)” value [5] was 8 and the remaining at 1 h [6] was less than 10%. The “fold change (FC)” value [7] was 8, the “fold change (FC)” value [8] was 32 and the Activity [9] was 40%. It also gave an Activity [10] of 80%.

With `CC(C)C[C@@H]1NC(=O)[C@H](CCCCN)NC(=O)CNC(=O)C2CCCN2C(=O)[C@H](CCCCN)NC(=O)[C@H](CC(C)C)NC(=O)[C@H](CCCCN)NC(=O)[C@H](CC(C)C)NC(=O)[C@H](CCCCN)NC(=O)[C@@H](N)CC/C=C/CC[C@@H](C(=O)O)NC(=O)[C@H](CCCCN)NC(=O)[C@H](CC(C)C)NC(=O)[C@H](CCCCN)NC1=O` (single isomer, unassigned) the Activity [1] was “inactive”, the MIC [11] was 8 µM (≈ 12.7 µg/mL) and the MIC [12] was 8 µM (≈ 12.7 µg/mL). The Activity [13] was “Active”, the Activity [14] was “Active” and the Activity [15] was “Non-Toxic”. For the same compound, the Activity [16] was “Active”, the remaining at 1.5 h [17] was greater than 40% and the Activity [18] was “Active”. For the same compound, the Activity [9] was 70%, the Activity [10] was 80% and the Activity [19] was “inactive”. For the same compound, the Activity [20] was “Active”, the Activity [21] was 100% and the Activity [22] was 100%.
